Results of several laboratories.
Protocols differ between the studies behind these lines.

Compound	species	medium	route	dose	setting	Tmax [h]
C=CC(=O)N(C)CCOc1c(N)ncnc1-c1cc(F)cc(NC(=O)c2ccc(C3CC3)cc2F)c1C	human	blood	oral	200 mg	single dose, healthy volunteers	1.25
CC(C)n1cc(C#N)c2cc(-n3cc(C(=O)O)cn3)ccc21	human	plasma	oral	100 mg	single dose, fasted, healthy volunteers	3.5
C#C[C@]1(COP(=O)(O)OP(=O)(O)OP(=O)(O)O)O[C@@H](n2cnc3c(N)nc(F)nc32)C[C@@H]1O	human	plasma	oral	200 mg	single dose	6
CS(=O)(=O)CCC#N	human	plasma	oral	300 mg	multiple doses, once daily	1
CC(C)(O)c1ccccc1-c1ccc2[nH]c(/C=C/c3ccc(C(F)(F)F)cc3)nc2c1	male human	plasma	oral	120 mg	single dose, fasted	3
CCc1nc2c(C)cc(N3CCN(CC(=O)N4CC(O)C4)CC3)cn2c1N(C)c1nc(-c2ccc(F)cc2)c(C#N)s1	human	plasma	intravenous	0.1 mg	fasted, healthy volunteers	0
C[C@@H](Nc1cc(F)cc(F)c1)c1cc(C(=O)N(C)C)cc2c(=O)cc(N3CCOCC3)oc12	human	plasma	oral	30 mg	single dose, patients	2
COc1ccc([C@@H]2CN(C(=O)[C@@H](O)CO)C[C@@]2(C)[C@@H](C)O)cc1OC1CN(c2ccc(C)cn2)C1	human	plasma	oral	5 mg	single dose, healthy volunteers	1.5
CC(C)(Sc1ccncc1-c1ccc(C#N)c2ccccc12)C(=O)O	male human	plasma	oral	20 mg	single dose, fed, healthy volunteers	1.25
Cn1cc(-c2ccc(S(=O)(=O)[C@@H]3C[C@@H](C(=O)NC4(C#N)CC4)N(C(=O)C4(C(F)(F)F)CC4)C3)c(C(F)(F)F)c2)cn1	human	plasma	oral	300 mg	single dose, fasted, healthy volunteers	3.5
